Structures can show the parent of a compound that is named as a salt.
Experiments:
T47D cells [1] = test: IC50 determination, SRB cell density assay, T47D; type: cell-based; conditions: Homo sapiens
Procedure, shortened: (§1)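 Cells were seeded in 96-well plates (PC-3 at 3 × 10³, T47D at 5 × 10³) and left overnight. They were exposed 72 h at 37 °C to increasing test compound concentrations with DMSO vehicle, washed, then regrown 48 h in fresh medium. Readout was by SRB: TCA fixation overnight, 0.5% SRB for 20 min, acetic acid washes, dye dissolved in 10 mM Tris, OD at 560 nm. Density was taken relative to untreated cells (100%). Runs were in triplicate, and IC50 came from a four-parameter nonlinear fit.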

[2] = tested on: GRPR mRNA in T47D xenografts; test: Ex-vivo GRPR mRNA expression in T47D xenografts; set-up: species or system NMRI-Foxn1 nu/nu mice; conditions: T47D tumors from DXR-treated animals (5 mg/kg, 2 cycles); RT-qPCR
Procedure, shortened: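 T47D xenografts came from estradiol-supplemented female nude mice given anthracycline 5 mg/kg or placebo weekly for 2 weeks. After the last SPECT/CT scan, each tumor was halved. One half was used for GRPR mRNA by RT-qPCR against placebo.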

T47D cells [3] = test: Sensitivity to GRPR-mediated radionuclide therapy, T47D; type: cell-based, human; conditions: 50 MBq, 1 h, SRB after 6 days
Procedure, shortened: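 T47D cells were pretreated 72 h with anthracycline or vehicle (0.4% DMSO), then regrown 24 h. Next, 3 × 10⁶ cells were seeded in T25 flasks and the following day exposed 1 h at 37 °C to 50 MBq/ml ¹⁷⁷Lu-labelled GRPR tracer, [¹⁷⁷Lu]Lu-DTPA (specificity control) or medium. Cells were scraped and re-seeded at 4 × 10³ per well, grown 6 days, then read by SRB. Density was taken versus medium-treated cells within each pretreatment group, from three independent experiments in triplicate.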

PC-3 cells = test: IC50 determination, SRB cell density assay, PC-3; type: cell-based; conditions: Homo sapiens
Procedure, shortened: as §1

[4] = tested on: GRPR mRNA in PC-3 xenografts; test: Ex-vivo GRPR mRNA expression in PC-3 xenografts; set-up: species or system NMRI-Foxn1 nu/nu mice; conditions: PC-3 xenografts after third cycle of DTX 5 mg/kg; RT-qPCR
Procedure, shortened: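 PC-3 xenografts came from male nude mice given taxane 5 mg/kg or placebo (polysorbate-80 1:1 in 5% glucose) weekly for 3 weeks, N = 4. After the final SPECT/CT scan, each tumor was halved. One half was processed for GRPR mRNA by RT-qPCR and compared with placebo.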

Structure (SMILES) | IC50 (T47D cells [1]) | GRPR mRNA expression in xenografts versus placebo [2] | Cell density relative to medium-treated cells (T47D cells [3]; DXR-pretreated T47D cells) | Cell density relative to medium-treated cells (T47D cells [3]; vehicle and DXR pretreated T47D cells) | IC50 (PC-3 cells) | GRPR mRNA levels in xenografts versus placebo [4]
COc1cccc2c1C(=O)c1c(O)c3c(c(O)c1C2=O)C[C@@](O)(C(=O)CO)C[C@@H]3O[C@H]1C[C@H](N)[C@H](O)[C@H](C)O1 [DXR, doxorubicin hydrochloride] | 22.3 ± 7.04 nM | increased GRPR mRNA expression | – | – | – | –
O=C([O-])CN(CCN(CC(=O)[O-])CC(=O)[O-])CCN(CC(=O)[O-])CC(=O)[O-].[177Lu+3] [[^177Lu]Lu-DTPA] | – | – | slightly higher compared to the other conditions | no effect was observed | – | –
CC(=O)O[C@@]12CO[C@@H]1C[C@H](O)[C@@]1(C)C(=O)[C@H](O)C3=C(C)[C@@H](OC(=O)[C@H](O)[C@@H](NC(=O)OC(C)(C)C)c4ccccc4)C[C@@](O)([C@@H](OC(=O)c4ccccc4)[C@H]21)C3(C)C [DTX, anhydrous docetaxel] | 0.94 ± 0.39 nM | – | – | – | 14.1 ± 3.72 nM | similar
